Assay outcomes: PubChem BioAssay, several laboratories
MrgX1 agonist: agonists of human MrgX1 receptor; Q96LB2; MrgX1-HEK293 cells, Fluo-4 calcium fluorescence, agonist mode; stronger effect = higher value; B-score at 10 µM; 310,000 compounds, 0.44% hits; AID 588627;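 active = calcium response B-score plate-corrected fluorescence ratio at least 3 library SD, with starting fluorescence B-score inside 5 SD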
Target sequence (Q96LB2 whole entry, looked up): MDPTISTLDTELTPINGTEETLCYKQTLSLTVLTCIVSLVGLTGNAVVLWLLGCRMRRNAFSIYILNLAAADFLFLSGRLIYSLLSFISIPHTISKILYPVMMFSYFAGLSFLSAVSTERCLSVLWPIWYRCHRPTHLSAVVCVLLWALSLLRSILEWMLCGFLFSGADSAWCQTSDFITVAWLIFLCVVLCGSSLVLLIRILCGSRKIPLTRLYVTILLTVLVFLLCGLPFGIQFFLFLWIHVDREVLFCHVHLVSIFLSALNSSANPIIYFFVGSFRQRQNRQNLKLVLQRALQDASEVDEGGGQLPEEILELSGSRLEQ
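System: HEK293 cells stably expressing human MrgX1 receptor; Dosing: test compound in the initial addition of three; Schedule: overnight plating, then 30 min 37 °C plus 30 min room-temperature dye loading; Detection: kinetic calcium dye fluorescence, Fluo-4 NW; Controls: per-plate positive and negative controls for Z′ factor.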
RGS4 act: potentiators or activators of RGS4. 310,000 compounds, 0.92% hits. B-score at 10 µM. HEK293 M3R/inducible RGS4, carbachol calcium flux Fluo4; stronger effect = lower value. AID 463111;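 active = B-score of the integrated calcium signal more than 4 SD below the library mean, with starting fluorescence not abnormally high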;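 also: negative B-score means reduced calcium response which marks RGS4 activation or potentiation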
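Assay system: Inducible-RGS4 HEK293 cells carrying M3 receptor | Schedule: Compound preincubation 20 min at room temperature before agonist | Signal: Kinetic calcium fluorescence imaging with Fluo4-AM dye, 2 µM | Read-out basis: B score from integrated fluorescence ratio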
MrgX1 allo act: human MrgX1 positive allosteric modulation, primary screen. Q96LB2. MrgX1-HEK293, Fluo-4 calcium flux, FDSS; stronger effect = higher value. B-score at 10 µM. 310,000 compounds, 0.63% hits. AID 588675;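 active = plate-corrected calcium response at least 3 library SD above typical, normal starting fluorescence, not activating the receptor alone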;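 also: compound read alongside a low EC10 to EC30 dose of BAM8-22 agonist; peak minus trough fluorescence over baseline measured at the second addition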
RGS4 inh: human RGS4 inhibition | 310,000 compounds, 0.45% hits | B-score at 10 µM | P49798 | AID 463165 | HEK293 M3R/RGS4 inducible, Fluo-4 calcium flux; stronger effect = higher value; triggered by carbachol at its EC20;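 active = B-score, a plate-corrected calcium signal, over three deviations above library mean, with baseline fluorescence within five deviations of library mean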;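 also: RGS4 expression induced by doxycycline in cells with stable M3 receptor; B-score is computed from the integrated fluorescence ratio over baseline after carbachol; higher B-score means a larger calcium signal and so more RGS4 inhibition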
Target sequence (P49798 whole entry, looked up): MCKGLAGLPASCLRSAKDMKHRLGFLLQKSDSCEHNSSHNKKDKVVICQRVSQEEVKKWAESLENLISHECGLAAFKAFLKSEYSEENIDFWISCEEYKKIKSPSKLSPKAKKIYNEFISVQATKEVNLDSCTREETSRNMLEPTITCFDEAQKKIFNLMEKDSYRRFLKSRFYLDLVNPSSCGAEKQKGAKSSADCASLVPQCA
MrgX1 antagonist: antagonists of human MrgX1 receptor; Q96LB2; MRGX1-HEK293 calcium flux, Fluo-4, BAM8-22 antagonism; stronger effect = lower value; B-score at 10 µM; 310,000 compounds, 1.3% hits; AID 588676;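 active = calcium-response B-score plate-corrected more than 3 library SD below zero, starting fluorescence within 5 deviations, no agonist response on first addition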;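 also: peak minus trough fluorescence over baseline after final BAM8-22 challenge near maximal dose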
Lipid droplet: modulators of hepatic lipid droplet formation | AML12 mouse hepatocytes, oleate lipid droplets, BODIPY imaging | 240,000 compounds, 0.4% hits | inhibition, % at 6.5 µM;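 active = lipid droplet intensity inhibited by at least 50%, with more than 500 cells counted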
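Material – AML12 mouse liver cells · Also added – oleate loading, 100 µM · Compound dosing – 6.5 µM single-point dosing · Times – overnight treatment with compound plus oleate · Measured by – fluorescence imaging, 20x objective, two fields per well · Read-out – percent inhibition of filter-corrected integrated lipid droplet intensity per well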
MrgX1 allo conf: confirmation of human MrgX1 receptor positive allosteric modulators; shares compounds with MrgX1 allo act; 1,200 compounds, 13% hits; activation (ratio percentage), % at 10 µM; MrgX1-HEK293, Fluo-4 calcium fluorescence, FDSS; AID 602413;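 active = ratio at least 3 SD above the weak peptide control, stable starting fluorescence, no direct agonism earlier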;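 also: compound followed by low BAM8-22 agonist challenge near EC20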
HEK293 Ca flux: activity in parental HEK293 cells lacking MrgX1; shares compounds with MrgX1 antagonist; fluorescence ratio F(max-min)/F0 at 10 µM; AID 624111; Fluo-4 calcium fluorescence, FDSS; 4,000 compounds, 2% hits;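 active = duplicate-averaged calcium fluorescence ratio at least three times the standard deviation of buffer wells, a nonspecific response in parental cells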
HEK293 Ca counter: activity in parental HEK293 cells without MrgX1 | shares compounds with MrgX1 antagonist | parental HEK293 calcium flux, Fluo-4 fluorescence ratio; stronger effect = higher value | fluorescence ratio F(max-min)/F0 at 10 µM | 4,000 compounds, 0.4% hits | AID 624114;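 active = calcium fluorescence ratio, averaged over duplicates, at least 3 SD of the buffer-well ratio, meaning a nonspecific response in receptor-free cells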;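 also: untransfected parental HEK293 lacking MrgX1 used as counterscreen for MrgX1 allosteric activators; fluorescence change taken during the second addition on a kinetic imager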
HEK293 Ca cntr2: activity in parental HEK293 cells lacking MrgX1 receptor; shares compounds with MrgX1 antagonist; Fluo-4 calcium fluorescence (FDSS); stronger effect = higher value; fluorescence ratio F(max-min)/F0 at 10 µM; 4,000 compounds, 8.7% hits;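 active = calcium fluorescence ratio at least three times the spread of buffer wells, meaning a non-specific response in parental cells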
Starred values were filed as active, the others as inactive. Compounds with a hit are over-represented: about 3.8% of the library has one in this group of screens.

`CCCCC1(C)NC(=O)c2c(C)sc(C(=O)OCC)c2N1` (stereo not drawn) gave MrgX1 agonist inactive, RGS4 act inactive, MrgX1 allo act 8.3*, RGS4 inh inactive, MrgX1 antagonist inactive, MrgX1 allo conf inactive, HEK293 Ca flux inactive, HEK293 Ca counter inactive and HEK293 Ca cntr2 inactive.
Screening CCc1ccc(C(C(=O)NCc2ccc(OC)cc2)N(CCOC)C(=O)Cc2cccs2)cc1 (stereo not drawn) returned MrgX1 agonist inactive, RGS4 act inactive, MrgX1 allo act inactive, RGS4 inh inactive and MrgX1 antagonist inactive.
O=C(c1ccco1)N(CCC(c1ccccc1)c1ccco1)Cc1ccccc1 (stereo not drawn) was read as MrgX1 agonist inactive, RGS4 act inactive, MrgX1 allo act inactive, RGS4 inh inactive, MrgX1 antagonist inactive and Lipid droplet -6.
Screening COc1ccccc1NC(=O)N1c2ccc(F)cc2CCC1C (stereo not drawn) returned MrgX1 agonist inactive, RGS4 act inactive, MrgX1 allo act 10*, RGS4 inh inactive, MrgX1 antagonist inactive, Lipid droplet 1, MrgX1 allo conf inactive, HEK293 Ca flux inactive, HEK293 Ca counter inactive and HEK293 Ca cntr2 inactive.
Screening O=C(CCc1nnc(Cc2c[nH]c3ccccc23)o1)NC1CCCC1 returned MrgX1 agonist inactive, RGS4 act inactive, MrgX1 allo act 16*, RGS4 inh inactive, MrgX1 antagonist inactive, Lipid droplet -2, MrgX1 allo conf inactive, HEK293 Ca flux inactive, HEK293 Ca counter inactive and HEK293 Ca cntr2 inactive.
`CC(C)c1ccc(/C=C(\NC(=O)c2ccccc2)C(=O)NCCCN2CCOCC2)cc1` gave MrgX1 agonist inactive, RGS4 act inactive, MrgX1 allo act inactive, RGS4 inh inactive, MrgX1 antagonist inactive and Lipid droplet 2.
COc1ccc(-c2nc(=S)c3ccc4ccccc4c3[nH]2)cc1 was read as RGS4 act inactive, RGS4 inh inactive and Lipid droplet -5.
Screening O=C(CN(C1CCCCC1)C1CCCCC1)N1CCc2ccccc2C1 returned MrgX1 agonist inactive, RGS4 act inactive, MrgX1 allo act 8.8*, RGS4 inh inactive, MrgX1 antagonist inactive, Lipid droplet -3, MrgX1 allo conf inactive, HEK293 Ca flux inactive, HEK293 Ca counter inactive and HEK293 Ca cntr2 inactive.
Screening CCOC(=O)N1CCC(N2C(=O)c3ccc(C(=O)Nc4cccc(OC)c4)cc3C2=O)CC1 returned MrgX1 agonist inactive, RGS4 act inactive, MrgX1 allo act 8*, RGS4 inh inactive, MrgX1 antagonist inactive, Lipid droplet 0, MrgX1 allo conf inactive, HEK293 Ca flux inactive, HEK293 Ca counter inactive and HEK293 Ca cntr2 inactive.
`C/C(=C\C(=O)c1ccccc1)NCc1ccc(F)cc1` gave MrgX1 agonist inactive, RGS4 act inactive, MrgX1 allo act 7.4*, RGS4 inh inactive, MrgX1 antagonist inactive, MrgX1 allo conf inactive, HEK293 Ca flux inactive, HEK293 Ca counter inactive and HEK293 Ca cntr2 inactive.
`CC(C)[C@H](NC(=O)N1CC(=O)Nc2ccccc21)C(=O)N1CCC[C@H]1C(=O)O` gave MrgX1 agonist inactive, RGS4 act inactive, MrgX1 allo act inactive, RGS4 inh inactive and MrgX1 antagonist inactive.
